This passage reports viability, differential viability (reversal) and inhibition results from PubChem BioAssay.

Activity calls are given as the source filed them. Rule as the data show it, unless noted: active = inhibition above about 31%; inactive = the rest.

The nature of assay [1]: HUVEC growth inhibition – cell-based, human, primary screen (AID 575;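 active = viability at or below 30% in both replicate assays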;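 also: 100% = median of untreated cell wells with 0.1% DMSO on each plate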). The note with it: HUVEC proliferation, CellTiter-Glo luminescence, 72 h; at 10 µM; stronger effect = lower value. The procedure, abridged: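 Assay system: primary human umbilical vein endothelial cells / Buffer or medium: endothelial basal medium with 2% FBS plus growth supplements / Compound dosing: one dose, 10 µM final, 0.1% DMSO / Timing: 72 h treatment at 37 °C / Signal: CTG luminescence / Benchmarks: 32 DMSO-only cell-control wells (high), 32 MePR drug-control wells (low) per plate / Plate: collagen-coated 384-well format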
In general terms: ATP-based viability assays read luminescence as a measure of living cells.

Assay [2] is described as follows: growth inhibitors of H69AR lung tumor, primary screen, human, duplicate replicates (AID 580;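 active = viability at or under a set limit in both replicates, limit being median viability minus 3 SD, cut at about 48% in these data, passing the limit was not always enough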;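 also: 100% = mean luminescence of untreated wells and 0% = no signal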). The conditions noted are these: H69AR lung tumor cells viability, ATP luminescence, 72 h; at 10 µM; stronger effect = lower value.
A short description of assay [3]: reversal of MRP1-mediated doxorubicin resistance, pilot screen, H69AR cells, doxorubicin co-treatment (AID 601;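 active = viability loss from added drug above about 55%, and viability with drug at most 40%, in both replicates, limit read from the data, passing the limit was not always enough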). The conditions noted are these: CellTiter-Glo, 72 h, at 10 µM; for differential viability (reversal): stronger effect = higher value.
Assay [4] is described as follows: 384-well plate pilot, post-Golgi transport modulator project, inhibition of yeast transport mutant growth (AID 636). The note with it: absorbance 615 nm, about 18 h, stronger effect = higher value.
Assay [5] in a line: growth suppression of yeast trafficking mutant, preliminary HTS, modulators of trafficking downstream of Golgi apparatus project, 1536-format plate, OD 615 nm (AID 637; in the data active = inhibition above about 30%). The conditions noted are these: yeast transport mutant growth, absorbance 615 nm, 18 h; stronger effect = higher value.
[6] abbreviates: H69AR cells + 2 uM doxorubicin, measured here: viability with 2 uM doxorubicin, stronger effect = lower value.
[7] abbreviates: H69AR cells, compound alone cytotoxicity.

Usually viability stands for a read-out of living cells in per cent, often relative to untreated cells. For orientation: inhibition means the drop in the measured response relative to a control, in per cent. With `CCN(CC(=O)NC(=O)NCc1ccco1)Cc1nc2ccccc2c(=O)[nH]1`, the viability in assay [1] is 86.5% (inactive); in assay [2], 79.7% (inactive); in assay [3] (setting [6]), 77.3%; in assay [3] (setting [7]), 79.7%. Further, the differential viability (reversal) in assay [3] (H69AR cells + 2 uM doxorubicin) is 2.42% (inactive). In addition, the inhibition in assay [4] is -0.78% (inactive); in assay [5] it was 1.43% (inactive).

As to `COc1ccc(CN(C(=O)CSc2nnc(-c3ccccc3F)o2)c2ccc(F)cc2)cc1`, the viability is 101% (inactive) in assay [1], 101% (inactive) in assay [2], 98.8% in assay [3] (setting [6]) and 101% in assay [3] (setting [7]). In addition, the differential viability (reversal) in assay [3] (H69AR cells + 2 uM doxorubicin) is 2.2% (inactive). Moreover, the inhibition in assay [4] was -5.2% (inactive); in assay [5], 2.7% (inactive).

`COc1cc(OC)cc(-c2nc(N)n[nH]2)c1`: the viability in assay [1] is 97.8% (inactive); in assay [2], 103% (inactive); in assay [3] (setting [6]) it was 97.3%; in assay [3] (setting [7]) it was 103%. Moreover, the differential viability (reversal) in assay [3] (H69AR cells + 2 uM doxorubicin) is 5.86% (inactive). In addition, the inhibition in assay [4] was -6.4% (inactive); in assay [5] it was 2.06% (inactive).

As to `Cc1csc(OCc2ccc(C#N)cc2)n1`, the viability is 98.6% (inactive) in assay [1], 101% (inactive) in assay [2], 85% in assay [3] (setting [6]) and 101% in assay [3] (setting [7]). Further, the differential viability (reversal) in assay [3] (H69AR cells + 2 uM doxorubicin) was 16.2% (inactive). Moreover, the inhibition in assay [4] is -5.32% (inactive); in assay [5], 3.97% (inactive).

Regarding `Cc1nc(-c2ccc(NC(=O)c3cccs3)cc2)cs1`, the viability is 58.8% (inactive) in assay [1], 62.3% (inactive) in assay [2], 53.2% in assay [3] (setting [6]) and 62.3% in assay [3] (setting [7]). In assay [3] (H69AR cells + 2 uM doxorubicin), the differential viability (reversal) is 9.12% (inactive). Moreover, the figures for the inhibition in assay [4] and in assay [5] were 0.13% (inactive) and 1.9% (inactive), respectively.

Regarding `O=C1c2ccccc2C(=O)N1CCC(=O)N1CCc2ccccc21`, the viability is 101% (inactive) in assay [1], 87.3% (inactive) in assay [2], 92.7% in assay [3] (setting [6]) and 87.3% in assay [3] (setting [7]). In addition, the differential viability (reversal) in assay [3] (H69AR cells + 2 uM doxorubicin) is -5.43% (inactive). Also, the inhibition in assay [4] was -4.53% (inactive); in assay [5] it was 5.08% (inactive).

For the molecule `O=C(Cc1cccs1)NCc1ccc(F)cc1`, the viability in assay [1] was 98% (inactive); in assay [2], 99.6% (inactive); in assay [3] (setting [6]), 94.4%; in assay [3] (setting [7]) it was 99.6%. For the same molecule, in assay [3] (H69AR cells + 2 uM doxorubicin), the differential viability (reversal) was 5.21% (inactive). The inhibition in assay [4] is -3.6% (inactive); in assay [5], 3.33% (inactive).

Consider `CC(C)CC(OC(=O)c1cccs1)C(=O)NCc1ccco1` (stereo not given), for which the viability in assay [1] is 103% (inactive); in assay [2] it was 80.6% (inactive); in assay [3] (setting [6]), 81%; in assay [3] (setting [7]), 80.6%. For the same molecule, the differential viability (reversal) in assay [3] (H69AR cells + 2 uM doxorubicin) was -0.4% (inactive). The inhibition in assay [4] was -7.6% (inactive); in assay [5] it was -4.13% (inactive).

As to `CCCC(=O)Nc1ccc(NC(=O)c2cccs2)cn1`, the viability in assay [1] was 95.9% (inactive); in assay [2], 87.8% (inactive); in assay [3] (setting [6]) it was 82.3%; in assay [3] (setting [7]), 87.8%. Also, the differential viability (reversal) in assay [3] (H69AR cells + 2 uM doxorubicin) was 5.45% (inactive). Moreover, the inhibition in assay [4] was -2.99% (inactive); in assay [5] it was -2.86% (inactive).

Consider `CCn1c(CSc2nc(C)cc(C)n2)nnc1SCC(=O)Nc1ccccc1`, for which the viability in assay [1] was 104% (inactive); in assay [2], 89.5% (inactive); in assay [3] (setting [6]), 85.4%; in assay [3] (setting [7]), 89.5%. In assay [3] (H69AR cells + 2 uM doxorubicin), the differential viability (reversal) is 4.12% (inactive). For the same molecule, the values for the inhibition in assay [4] and in assay [5] were -4.27% (inactive) and -3.02% (inactive), respectively.

For the molecule `O=C(COc1ccc(Cl)cc1)Nc1ncccn1`, the viability is 106% (inactive) in assay [1], 107% (inactive) in assay [2], 92.6% in assay [3] (setting [6]) and 107% in assay [3] (setting [7]). Besides, in assay [3] (H69AR cells + 2 uM doxorubicin), the differential viability (reversal) is 14.6% (inactive). For the same molecule, the inhibition in assay [4] was -1.05% (inactive); in assay [5] it was 4.13% (inactive).

Turning to `COc1oc(-c2ccccc2)nc1C(F)(F)F`, the viability in assay [1] is 94.3% (inactive); in assay [2] it was 109% (inactive); in assay [3] (setting [6]), 99.9%; in assay [3] (setting [7]), 109%. Also, the differential viability (reversal) in assay [3] (H69AR cells + 2 uM doxorubicin) was 9.45% (inactive). In addition, the inhibition is -3.82% (inactive) in assay [4] and -2.38% (inactive) in assay [5].

In the case of `COc1ccccc1-n1c(C)nnc1SCC(=O)Nc1cccc(C(C)=O)c1`, the viability was 101% (inactive) in assay [1], 104% (inactive) in assay [2], 97% in assay [3] (setting [6]) and 104% in assay [3] (setting [7]). In addition, the differential viability (reversal) in assay [3] (H69AR cells + 2 uM doxorubicin) was 6.48% (inactive). The inhibition in assay [4] is -4.4% (inactive); in assay [5], 17.9% (inactive).

Turning to `CCOc1ccc(N(CC(=O)NCc2cccc(OC)c2)S(=O)(=O)c2c(C)noc2C)cc1`, the viability in assay [1] was 93.4% (inactive); in assay [2], 91.2% (inactive); in assay [3] (setting [6]) it was 95.8%; in assay [3] (setting [7]), 91.2%. Also, the differential viability (reversal) in assay [3] (H69AR cells + 2 uM doxorubicin) is -4.58% (inactive). The inhibition in assay [4] is 0.27% (inactive); in assay [5], -2.86% (inactive).

Consider `O=C(Nc1ccccc1)N(Cc1cccnc1)Cc1ccco1`, for which the viability in assay [1] is 86.1% (inactive); in assay [2], 96.8% (inactive); in assay [3] (setting [6]) it was 84.1%; in assay [3] (setting [7]) it was 96.8%. In assay [3] (H69AR cells + 2 uM doxorubicin), the differential viability (reversal) is 12.7% (inactive). Also, the inhibition in assay [4] is -4.74% (inactive); in assay [5], 1.75% (inactive).

For `COCCn1nnnc1C(C(C)C)N(Cc1cccnc1)Cc1ccccc1Cl` (stereo not given), the viability is 96.4% (inactive) in assay [1], 83.8% (inactive) in assay [2], 49% in assay [3] (setting [6]) and 83.8% in assay [3] (setting [7]). The differential viability (reversal) in assay [3] (H69AR cells + 2 uM doxorubicin) was 34.7% (inactive). Moreover, the inhibition was -2.34% (inactive) in assay [4] and 2.06% (inactive) in assay [5].

As to `Nc1nc(SCCOc2ccccc2)n[nH]1`, the viability in assay [1] is 94.1% (inactive); in assay [2], 97% (inactive); in assay [3] (setting [6]), 90.8%; in assay [3] (setting [7]) it was 97%. Moreover, the differential viability (reversal) in assay [3] (H69AR cells + 2 uM doxorubicin) was 6.12% (inactive). Moreover, the results for the inhibition in assay [4] and in assay [5] were -5.19% (inactive) and -5.24% (inactive), respectively.

As to `O=C(NCCN1CCCCC1)c1ccc(=O)oc1`, the viability in assay [1] was 101% (inactive); in assay [2], 99.2% (inactive); in assay [3] (setting [6]) it was 89.6%; in assay [3] (setting [7]), 99.2%. Besides, the differential viability (reversal) in assay [3] (H69AR cells + 2 uM doxorubicin) is 9.61% (inactive). Further, the values for the inhibition in assay [4] and in assay [5] were -8.03% (inactive) and -2.22% (inactive), respectively.

Consider `c1ccc(Cn2nnnc2C(c2ccccn2)N2CCOCC2)cc1` (stereo not given), for which the viability in assay [1] was 107% (inactive); in assay [2] it was 94.3% (inactive); in assay [3] (setting [6]), 96.5%; in assay [3] (setting [7]) it was 94.3%. For the same molecule, the differential viability (reversal) in assay [3] (H69AR cells + 2 uM doxorubicin) was -2.14% (inactive). Besides, the inhibition in assay [4] is -3.25% (inactive); in assay [5], -6.51% (inactive).

`C/C(Cl)=C\Cn1c(Nc2ccc(C)cc2)nc2c1c(=O)n(C)c(=O)n2C`: the viability in assay [1] is 77.5% (inactive); in assay [2] it was 72.1% (inactive); in assay [3] (setting [6]), 83.2%; in assay [3] (setting [7]), 72.1%. The differential viability (reversal) in assay [3] (H69AR cells + 2 uM doxorubicin) was -11.2% (inactive). In addition, the inhibition in assay [4] is -1.04% (inactive); in assay [5] it was 1.75% (inactive).
